Test system: NCI-H226
Assay: Growth inhibition of human NCI-H226 cells measured after 48 hrs by sulforhodamine B assay
Assay type: functional
In short: (§1)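 Panel of 39 human cancer cell lines tested at the Japanese Foundation for Cancer Research. Five concentrations per compound, spanning 10⁻¹¹–10⁻⁷ M, 10⁻¹⁰–10⁻⁶ M or 10⁻⁸–10⁻⁴ M, were used to build dose-response curves. GI₅₀ is the concentration giving 50% growth inhibition relative to control.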

GI50 [nM] | SMILES
1200 | CC(C)[C@H]1NC(=O)C[C@H]2/C=C/CCSSC[C@@H](NC1=O)C(=O)N[C@@H](Cc1ccccc1)C(=O)NCC(=O)O2

Test system: SK-OV-3
Assay: Growth inhibition of human SK-OV-3 cells measured after 48 hrs by sulforhodamine B assay
Assay type: functional
In short: as §1

GI50 [nM] | SMILES
1200 | CC(C)[C@H]1NC(=O)C[C@H]2/C=C/CCSSC[C@@H](NC1=O)C(=O)N[C@@H](Cc1ccccc1)C(=O)NCC(=O)O2

Test system: NCI-H460
Assay: Growth inhibition of human NCI-H460 cells measured after 48 hrs by sulforhodamine B assay
Assay type: functional
In short: as §1

GI50 [nM] | SMILES
1100 | CC(C)[C@H]1NC(=O)C[C@H]2/C=C/CCSSC[C@@H](NC1=O)C(=O)N[C@@H](Cc1ccccc1)C(=O)NCC(=O)O2

Test system: A549
Assay: Growth inhibition of human A549 cells measured after 48 hrs by sulforhodamine B assay
Assay type: functional
In short: as §1

GI50 [nM] | SMILES
880 | CC(C)[C@H]1NC(=O)C[C@H]2/C=C/CCSSC[C@@H](NC1=O)C(=O)N[C@@H](Cc1ccccc1)C(=O)NCC(=O)O2

Biological target: T1, Protein deacetylase HDAC6 (Mus musculus, UniProt Q9Z2V5)
T1 sequence (Q9Z2V5 whole entry): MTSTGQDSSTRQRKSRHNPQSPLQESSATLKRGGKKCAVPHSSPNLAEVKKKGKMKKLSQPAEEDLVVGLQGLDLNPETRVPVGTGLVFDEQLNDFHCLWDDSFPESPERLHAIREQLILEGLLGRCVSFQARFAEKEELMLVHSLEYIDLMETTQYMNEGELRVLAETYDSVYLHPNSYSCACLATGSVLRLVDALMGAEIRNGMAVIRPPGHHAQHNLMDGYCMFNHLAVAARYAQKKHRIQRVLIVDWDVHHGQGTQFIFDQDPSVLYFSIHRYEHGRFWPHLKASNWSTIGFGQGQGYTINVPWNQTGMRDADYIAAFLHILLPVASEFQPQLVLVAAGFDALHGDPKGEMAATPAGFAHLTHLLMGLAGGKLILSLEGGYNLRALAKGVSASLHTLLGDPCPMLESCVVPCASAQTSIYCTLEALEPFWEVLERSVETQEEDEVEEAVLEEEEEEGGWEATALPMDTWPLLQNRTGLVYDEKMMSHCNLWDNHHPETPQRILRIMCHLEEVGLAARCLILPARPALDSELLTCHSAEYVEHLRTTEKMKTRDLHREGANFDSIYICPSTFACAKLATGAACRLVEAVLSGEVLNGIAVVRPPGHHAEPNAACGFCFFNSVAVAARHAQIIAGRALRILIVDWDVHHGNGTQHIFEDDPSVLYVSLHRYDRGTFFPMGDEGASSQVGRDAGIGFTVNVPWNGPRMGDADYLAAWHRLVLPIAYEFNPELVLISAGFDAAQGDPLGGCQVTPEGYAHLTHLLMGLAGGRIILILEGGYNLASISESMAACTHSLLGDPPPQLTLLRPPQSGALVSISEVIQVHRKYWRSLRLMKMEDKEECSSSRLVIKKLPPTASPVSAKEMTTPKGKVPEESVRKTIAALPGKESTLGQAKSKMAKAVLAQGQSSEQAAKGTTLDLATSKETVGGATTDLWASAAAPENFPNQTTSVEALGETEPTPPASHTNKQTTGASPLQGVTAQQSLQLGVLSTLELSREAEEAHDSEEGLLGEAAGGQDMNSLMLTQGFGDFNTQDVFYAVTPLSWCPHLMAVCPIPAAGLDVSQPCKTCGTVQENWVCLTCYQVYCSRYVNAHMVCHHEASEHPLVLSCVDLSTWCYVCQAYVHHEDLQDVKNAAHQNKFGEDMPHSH
Assay: Inhibition of mouse HDAC6 expressed in 293T cells using Ac-KGLGK(Ac)-MCA as substrate incubated for 30 mins in presence of 0.1 mM DTT by fluorescence plate reader assay
Set-up: species or system HEK293T
In short: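 HDAC enzyme assay run in the presence of 0.1 mM dithiothreitol (DTT); IC₅₀ determined.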

IC50 [nM] | SMILES
355 | CC(C)[C@H]1NC(=O)C[C@H]2/C=C/CCSSC[C@@H](NC1=O)C(=O)N[C@@H](Cc1ccccc1)C(=O)NCC(=O)O2

Test system: DMS-273
Assay: Growth inhibition of human DMS-273 cells measured after 48 hrs by sulforhodamine B assay
Assay type: functional
In short: as §1

SMILES | GI50 [nM]
CC(C)[C@H]1NC(=O)C[C@H]2/C=C/CCSSC[C@@H](NC1=O)C(=O)N[C@@H](Cc1ccccc1)C(=O)NCC(=O)O2 | 1500

Test system: SNB-75
Assay: Growth inhibition of human SNB-75 cells measured after 48 hrs by sulforhodamine B assay
Assay type: functional
In short: as §1

SMILES | GI50 [nM]
CC(C)[C@H]1NC(=O)C[C@H]2/C=C/CCSSC[C@@H](NC1=O)C(=O)N[C@@H](Cc1ccccc1)C(=O)NCC(=O)O2 | 1300

Test system: SF-295
Assay: Growth inhibition of human SF-295 cells measured after 48 hrs by sulforhodamine B assay
Assay type: functional
In short: as §1

SMILES | GI50 [nM]
CC(C)[C@H]1NC(=O)C[C@H]2/C=C/CCSSC[C@@H](NC1=O)C(=O)N[C@@H](Cc1ccccc1)C(=O)NCC(=O)O2 | 1800

Test system: KM12
Assay: Growth inhibition of human KM12 cells measured after 48 hrs by sulforhodamine B assay
Assay type: functional
In short: as §1

SMILES | GI50 [nM]
CC(C)[C@H]1NC(=O)C[C@H]2/C=C/CCSSC[C@@H](NC1=O)C(=O)N[C@@H](Cc1ccccc1)C(=O)NCC(=O)O2 | 740

Test system: ACHN
Assay: Growth inhibition of human ACHN cells measured after 48 hrs by sulforhodamine B assay
Assay type: functional
In short: as §1

GI50 [nM] | SMILES
11000 | CC(C)[C@H]1NC(=O)C[C@H]2/C=C/CCSSC[C@@H](NC1=O)C(=O)N[C@@H](Cc1ccccc1)C(=O)NCC(=O)O2

Biological target: Histone deacetylase 1 (Homo sapiens, UniProt Q13547)
Assay: Inhibition of human HDAC1 expressed in 293T cells using Ac-KGLGK(Ac)-MCA as substrate incubated for 30 mins in presence of 0.1 mM DTT by fluorescence plate reader assay
Set-up: species or system HEK293T

Chain of Histone deacetylase 1 (Q13547 whole entry): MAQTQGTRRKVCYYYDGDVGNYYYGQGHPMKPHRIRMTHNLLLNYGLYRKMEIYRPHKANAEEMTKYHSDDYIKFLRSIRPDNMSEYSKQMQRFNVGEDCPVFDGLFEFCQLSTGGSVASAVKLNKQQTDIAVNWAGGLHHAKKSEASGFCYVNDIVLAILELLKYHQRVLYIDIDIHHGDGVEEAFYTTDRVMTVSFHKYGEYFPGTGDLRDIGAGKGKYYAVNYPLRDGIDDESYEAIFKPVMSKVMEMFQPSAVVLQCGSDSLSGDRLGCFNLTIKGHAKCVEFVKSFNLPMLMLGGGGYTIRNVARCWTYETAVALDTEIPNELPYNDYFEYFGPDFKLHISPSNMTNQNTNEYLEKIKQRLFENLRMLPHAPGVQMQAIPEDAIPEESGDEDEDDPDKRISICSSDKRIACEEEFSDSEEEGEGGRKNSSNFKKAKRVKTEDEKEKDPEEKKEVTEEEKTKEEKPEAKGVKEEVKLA

IC50 [nM] | SMILES
40.8 | CC(C)[C@H]1NC(=O)C[C@H]2/C=C/CCSSC[C@@H](NC1=O)C(=O)N[C@@H](Cc1ccccc1)C(=O)NCC(=O)O2

Test system: not listed separately
Assay: Growth inhibition of human HBC4 cells measured after 48 hrs by sulforhodamine B assay
Assay type: functional
In short: as §1

SMILES | GI50 [nM]
CC(C)[C@H]1NC(=O)C[C@H]2/C=C/CCSSC[C@@H](NC1=O)C(=O)N[C@@H](Cc1ccccc1)C(=O)NCC(=O)O2 | 690

Test system: HCT-116
Assay: Growth inhibition of human HCT-116 cells measured after 48 hrs by sulforhodamine B assay
Assay type: functional
In short: as §1

GI50 [nM] | SMILES
250 | CC(C)[C@H]1NC(=O)C[C@H]2/C=C/CCSSC[C@@H](NC1=O)C(=O)N[C@@H](Cc1ccccc1)C(=O)NCC(=O)O2

Test system: DMS-114
Assay: Growth inhibition of human DMS-114 cells measured after 48 hrs by sulforhodamine B assay
Assay type: functional
In short: as §1

SMILES | GI50 [nM]
CC(C)[C@H]1NC(=O)C[C@H]2/C=C/CCSSC[C@@H](NC1=O)C(=O)N[C@@H](Cc1ccccc1)C(=O)NCC(=O)O2 | 620

Test system: SF-268
Assay: Growth inhibition of human SF-268 cells measured after 48 hrs by sulforhodamine B assay
Assay type: functional
In short: as §1

SMILES | GI50 [nM]
CC(C)[C@H]1NC(=O)C[C@H]2/C=C/CCSSC[C@@H](NC1=O)C(=O)N[C@@H](Cc1ccccc1)C(=O)NCC(=O)O2 | 220

Test system: RXF 631
Assay: Growth inhibition of human RXF 631 cells measured after 48 hrs by sulforhodamine B assay
Assay type: functional
In short: as §1

SMILES | GI50 [nM]
CC(C)[C@H]1NC(=O)C[C@H]2/C=C/CCSSC[C@@H](NC1=O)C(=O)N[C@@H](Cc1ccccc1)C(=O)NCC(=O)O2 | 1800

Test system: MKN-1
Assay: Growth inhibition of human MKN-1 cells measured after 48 hrs by sulforhodamine B assay
Assay type: functional
In short: as §1

GI50 [nM] | SMILES
290 | CC(C)[C@H]1NC(=O)C[C@H]2/C=C/CCSSC[C@@H](NC1=O)C(=O)N[C@@H](Cc1ccccc1)C(=O)NCC(=O)O2

Test system: DU-145
Assay: Growth inhibition of human DU-145 cells measured after 48 hrs by sulforhodamine B assay
Assay type: functional
In short: as §1

GI50 [nM] | SMILES
590 | CC(C)[C@H]1NC(=O)C[C@H]2/C=C/CCSSC[C@@H](NC1=O)C(=O)N[C@@H](Cc1ccccc1)C(=O)NCC(=O)O2

Test system: HCC 2998
Assay: Growth inhibition of human HCC 2998 cells measured after 48 hrs by sulforhodamine B assay
Assay type: functional
In short: as §1

GI50 [nM] | SMILES
1100 | CC(C)[C@H]1NC(=O)C[C@H]2/C=C/CCSSC[C@@H](NC1=O)C(=O)N[C@@H](Cc1ccccc1)C(=O)NCC(=O)O2

Test system: PC-3
Assay: Growth inhibition of human PC-3 cells measured after 48 hrs by sulforhodamine B assay
Assay type: functional
In short: as §1

GI50 [nM] | SMILES
1100 | CC(C)[C@H]1NC(=O)C[C@H]2/C=C/CCSSC[C@@H](NC1=O)C(=O)N[C@@H](Cc1ccccc1)C(=O)NCC(=O)O2

Test system: U-251
Assay: Growth inhibition of human U-251 cells measured after 48 hrs by sulforhodamine B assay
Assay type: functional
In short: as §1

GI50 [nM] | SMILES
1500 | CC(C)[C@H]1NC(=O)C[C@H]2/C=C/CCSSC[C@@H](NC1=O)C(=O)N[C@@H](Cc1ccccc1)C(=O)NCC(=O)O2

Reference: ChEMBL document CHEMBL4715745, “Synthesis and biological evaluation of novel FK228 analogues as potential isoform selective HDAC inhibitors” (Eur J Med Chem, 2016)
